Laboratory results reported in paper PMC4608253 (Journal of chromatography. B, Analytical technologies in …, 2015).
Where two headings read alike, the source gives them in different places.

Key:
in vivo = type: in vivo, A/J mice; conditions: for detected in the blood: mice, oral XCHT extract 0.5 g/kg; for concentration in the PK study: A/J mice, oral XCHT 500 mg/kg
[1] = type: physicochemical, mice; conditions: for Accuracy (RE, %) 25°C for 6 h / Accuracy (RE, %) Frozen for 30 days: stability in mice plasma/blood QC sample; for Accuracy (RE, %) Frozen for 30 days: −80°C; for Accuracy (RE, %) 4°C for 24 h: stability, extracted QC sample in auto-sampler
In short: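 Blank mouse blood spiked with analytes and vitamin C, then extracted with methanol containing daidzein internal standard (0.5 μM) by 1 min vortex. Spun at 20,000 × g for 15 min and dried under air. Three replicates per QC level were held unextracted at 25°C for 6 h, at −80°C for 30 days, or extracted in the 4°C autosampler for 24 h. Analysed by UPLC-MS/MS (C18, formic acid/acetonitrile, positive MRM); accuracy as RE.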

[2] = male, A/J, mouse, whole blood, po, 0.5 g/kg
[3] = male, A/J, mouse, whole blood, po, 500 mg/kg
[4] = male A/J mouse, oral XCHT extract 500 mg/kg, blood, mean±SD, n=6

| SMILES | Tmax (in vivo; [2]) [h] | AUC(0-inf) (in vivo; [3]) [µM·h] | AUC(0-t) (in vivo; [3]) [µM·h] | Cmax (in vivo; [3]) [nM] | half-life (in vivo; [3]) [h] | Accuracy (RE, %) 25°C for 6 h ([1]; spiked concentration 3.9) [%] | Accuracy (RE, %) 25°C for 6 h ([1]; spiked concentration 62.5) [%] | Accuracy (RE, %) 25°C for 6 h ([1]; spiked concentration 500) [%] | Accuracy (RE, %) Frozen for 30 days ([1]; spiked concentration 3.9) [%] | Accuracy (RE, %) Frozen for 30 days ([1]; spiked concentration 62.5) [%] | Accuracy (RE, %) Frozen for 30 days ([1]; spiked concentration 500) [%] | Accuracy (RE, %) 4°C for 24 h ([1]; spiked concentration 3.9) [%] | Accuracy (RE, %) 4°C for 24 h ([1]; spiked concentration 62.5) [%] | Accuracy (RE, %) 4°C for 24 h ([1]; spiked concentration 500) [%] | detected in the blood (in vivo) | Tmax (in vivo; [3]) [h] | further results |
| --- | --- | --- | --- | --- | --- | --- | --- | --- | --- | --- | --- | --- | --- | --- | --- | --- | --- |
| CC1(C)[C@@H](O)CC[C@]2(C)[C@H]3C(=O)C=C4[C@@H]5C[C@@](C)(C(=O)O)CC[C@]5(C)CC[C@@]4(C)[C@]3(C)CC[C@@H]12 [GA, glycyrrhetinic acid] | 7.25 ± 5.5 | 3.3 ± 1.18 | 3.3 ± 1.18 | 263 ± 87.3 | 4.77 ± 1.93 | 2.1 | 1.6 | 8.1 | 6.9 | 14.0 | 13.5 | 5.4 | 12 | 14.6 | – | – | Cmax (in vivo; [2]): 263 ± 87.3 nM |
| O=C1C[C@@H](c2ccc(O[C@@H]3O[C@H](CO)[C@@H](O)[C@H](O)[C@H]3O)cc2)Oc2cc(O)ccc21 [Liquiritin] | – | 0.137 ± 0.0417 | 0.137 ± 0.0417 | 48.7 ± 38.2 | 9.33 ± 3.42 | – | 5.5 | 12.7 | – | 13.8 | 10.9 | – | 15 | 12.8 | detected | – | Accuracy (RE, %) 25°C for 6 h ([1]; spiked concentration 0.488): 7.3%; Accuracy (RE, %) Frozen for 30 days ([1]; spiked concentration 0.488): 13.9%; Accuracy (RE, %) 4°C for 24 h ([1]; spiked concentration 0.488): 14.4% |
| CC(C)=CCC[C@](C)(O[C@@H]1O[C@H](CO)[C@@H](O)[C@H](O)[C@H]1O)[C@H]1CC[C@]2(C)[C@@H]1[C@H](O)C[C@@H]1[C@@]3(C)CC[C@H](O[C@@H]4O[C@H](CO)[C@@H](O)[C@H](O)[C@H]4O[C@@H]4O[C@H](CO)[C@@H](O)[C@H](O)[C@H]4O)C(C)(C)[C@@H]3CC[C@]12C [Rd, Ginsenoside Rd] | – | – | – | – | – | – | −3.7 | −7.1 | – | 11.4 | 12.2 | – | 12.8 | 12.3 | – | – | concentration in the PK study (in vivo; blood, time 360 min): 5.07±6.67; concentration in the PK study (in vivo; blood, time 720 min): 6.23±7.96; concentration in the PK study (in vivo; blood, time 1440 min): 5.20±7.64; Accuracy (RE, %) 25°C for 6 h ([1]; spiked concentration 0.488): 13.3%; Accuracy (RE, %) Frozen for 30 days ([1]; spiked concentration 0.488): 11.6%; Accuracy (RE, %) 4°C for 24 h ([1]; spiked concentration 0.488): −4% |
| C[C@H]1O[C@@H](O[C@H]2CC[C@@]3(C)[C@@H](CC[C@]4(C)[C@@H]3C=C[C@]35OC[C@@]6(CCC(C)(C)C[C@H]63)[C@H](O)C[C@]54C)[C@]2(C)CO)[C@H](O)[C@@H](O[C@@H]2O[C@H](CO)[C@@H](O)[C@H](O)[C@H]2O)[C@H]1O [SSd, saikosaponin d] | – | – | – | – | – | – | – | – | – | – | – | – | – | – | detected | – | AUC0-∞ (in vivo; [4]): 0.02584 ± 0.0185 µM·h; AUC(0-t) (in vivo; [4]): 0.02584 ± 0.0185 µM·h; Cmax (in vivo; [4]): 3.42 ± 0.74 nM; t1/2 (in vivo; [4]): 12.18 ± 5.32 h; Tmax (in vivo; male A/J mouse, oral XCHT extract 500 mg/kg, blood, median (min~max), n=6): 0.50 (0.125~0.5) h; Accuracy (RE, %) 25°C for 6 h ([1]; spiked concentration 0.049): 6.8%; Accuracy (RE, %) 25°C for 6 h ([1]; spiked concentration 6.25): −13.0%; Accuracy (RE, %) 25°C for 6 h ([1]; spiked concentration 50): 2.4%; Accuracy (RE, %) Frozen for 30 days ([1]; spiked concentration 0.049): 8.7%; Accuracy (RE, %) Frozen for 30 days ([1]; spiked concentration 6.25): 12.5%; Accuracy (RE, %) Frozen for 30 days ([1]; spiked concentration 50): 15.0%; Accuracy (RE, %) 4°C for 24 h ([1]; spiked concentration 0.049): −19%; Accuracy (RE, %) 4°C for 24 h ([1]; spiked concentration 6.25): 13.1%; Accuracy (RE, %) 4°C for 24 h ([1]; spiked concentration 50): 14.5% |
| O=C(O)[C@H]1O[C@@H](Oc2cc3oc(-c4ccccc4)cc(=O)c3c(O)c2O)[C@H](O)[C@@H](O)[C@@H]1O [Baicalin, baicalin] | 2.13 ± 1.18 | 9.71 ± 0.709 | 8.96 ± 2.08 | 787 ± 123 | 3.11 ± 0.95 | −5.7 | −5.3 | 1.1 | 6.7 | 14.1 | 4.9 | 3.8 | 14.8 | 5.2 | detected | 2.57 | – |
| COc1c(O)cc(O)c2c(=O)cc(-c3ccccc3)oc12 [Wogonin, wogonin] | 0.17 ± 0.09 | 0.116 ± 0.0822 | 0.11 ± 0.0878 | 18.8 ± 6.27 | 6.16 ± 4.85 | 11.4 | 9.5 | 3.1 | 8.4 | 15 | 10.3 | 9.2 | 14.8 | 13.5 | – | 0.167 | – |
| O=c1cc(-c2ccccc2)oc2cc(O)c(O)c(O)c12 [Baicalein, baicalein] | 0.083 | 0.119 ± 0.0338 | 0.0854 ± 0.026 | 32.7 ± 15 | 6.85 ± 4.32 | 10.3 | 9.9 | 0.7 | −11.4 | −14.5 | 9 | 12.3 | −14 | 13.1 | detected | 0.083 | – |
